Active and inactive are the calls of the source. No cut-off for these calls is given here.

Experiment [1] deals with Mus musculus. The experiment in a line: Protective effect against adenine-induced chronic renal failure in ig dosed Kunming mouse assessed as decrease in nephridial MDA levels administered as qd for 4 successive weeks by thiobarbituric acid method. The format is functional, organism-based. The method, boiled down:
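Male Kunming mice (20 ± 5 g) given dietary adenine to induce CRF, then dosed orally at 100 or 200 mg kg–1, with or without Haikunshenxi capsule; n = 10 per group. Kidney homogenate assayed for SOD and CAT (U mg–1 protein), GSH-Px (U L–1), GSH (mg g–1 protein) and MDA (nmol mL–1).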

Experiment [2] concerns Mus musculus. Nature of the experiment: Protective effect against adenine-induced chronic renal failure in ig dosed Kunming mouse assessed as decrease in blood urea nitrogen levels in serum administered as qd for 4 successive weeks by diacetyl oxime method. The format is functional, organism-based. The method, boiled down: (§1)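 Adenine-fed CRF model in male Kunming mice (20 ± 5 g) housed at 18–20 °C on a 12 h light/dark cycle. Oral dosing at 100 or 200 mg kg–1, with or without Haikunshenxi capsule; ten mice per group. Serum creatinine, BUN, total protein and albumin measured, each group compared with the model group.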

Experiment [3] concerns Mus musculus. Nature of the experiment: Protective effect against adenine-induced chronic renal failure in Kunming mouse assessed as nephridial iNOS levels at 200 mg/kg, ig qd administered for 4 successive weeks (reference value: 1.98 +/- 0.12 U/mg). The experiment is classed as functional.
The subject of experiment [4] is Mus musculus. The experiment in a line: Protective effect against adenine-induced chronic renal failure in ig dosed Kunming mouse assessed as decrease in nephridial IL-6 levels administered as qd for 4 successive weeks with haikunshenxi capsule. The format is functional, organism-based. The method, boiled down:
(§2)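 CRF model made by chronic dietary adenine in male Kunming mice (20 ± 5 g); oral dosing at 100 or 200 mg kg–1, alone or with Haikunshenxi capsule; ten mice per group. Kidney tissue TNF-α, IL-1β and IL-6 measured as pg per mg protein, and iNOS activity as U mg–1 protein.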

In experiment [5] the test system is Mus musculus. The experiment in a line: Protective effect against adenine-induced chronic renal failure in Kunming mouse assessed as weight growth rate at 200 mg/kg, ig qd administered for 4 successive weeks with haikunshenxi capsule measured 24 hrs post last dose (reference value: 32.42 +/- 1.43%). The format is functional. Put shortly:
(§3)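 Male Kunming mice (20 ± 5 g) kept on a 12 h light/dark cycle at 18–20 °C on a standard diet. CRF induced by chronic dietary adenine. Test material given orally at 100 or 200 mg kg–1, alone or with Haikunshenxi capsule, alongside normal, model and capsule-only groups; ten mice per group. Weight growth rate recorded in %, kidney index in mg g–1.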

For experiment [6], the system named is Mus musculus. Nature of the experiment: Protective effect against adenine-induced chronic renal failure in ig dosed Kunming mouse assessed as increase in total protein levels in serum administered as qd for 4 successive weeks with haikunshenxi capsule by coomassie brilliant blue method. The experiment is classed as functional, organism-based. Put shortly:
as §1

The subject of experiment [7] is Mus musculus. Nature of the experiment: Protective effect against adenine-induced chronic renal failure in Kunming mouse assessed as nephridial SOD levels at 200 mg/kg, ig qd administered for 4 successive weeks with haikunshenxi capsule by hydroxylamine method (reference value: 30.45 +/- 1.12 U/mg). The format is functional.
Experiment [8] has as its system Mus musculus. Nature of the experiment: Protective effect against adenine-induced chronic renal failure in Kunming mouse assessed as nephridial CAT levels at 200 mg/kg, ig qd administered for 4 successive weeks with haikunshenxi capsule by visible spectrometry method (reference value: 44.13 +/- 1.25 U/mg). The experiment is classed as functional.
Experiment [9] deals with Mus musculus. The experiment in a line: Protective effect against adenine-induced chronic renal failure in ig dosed Kunming mouse assessed as decrease in nephridial IL-6 levels administered as qd for 4 successive weeks. The format is functional, organism-based. The method, boiled down:
as §2

In experiment [10] the test system is Mus musculus. The experiment in a line: Protective effect against adenine-induced chronic renal failure in ig dosed Kunming mouse assessed as decrease in nephridial iNOS levels administered as qd for 4 successive weeks. The format is functional, organism-based. Put shortly: as §2
The subject of experiment [11] is Mus musculus. The experiment in a line: Protective effect against adenine-induced chronic renal failure in Kunming mouse assessed as weight growth rate at 200 mg/kg, ig qd administered for 4 successive weeks measured 24 hrs post last dose (reference value: 32.42 +/- 1.43%). The format is functional. The method, boiled down:
as §3

Experiment [12] concerns Mus musculus. The experiment in a line: Protective effect against adenine-induced chronic renal failure in ig dosed Kunming mouse assessed as increase in albumin levels in serum administered as qd for 4 successive weeks by bromocresol green colorimetric method. The experiment is classed as functional, organism-based. The method, boiled down:
as §1

In experiment [13] the test system is Mus musculus. The experiment in a line: Protective effect against adenine-induced chronic renal failure in ig dosed Kunming mouse assessed as decrease in serum creatinine levels administered as qd for 4 successive weeks by picric acid colorimetric method. The experiment is classed as functional, organism-based. The method, boiled down:
as §1

The subject of experiment [14] is Mus musculus. Nature of the experiment: Protective effect against adenine-induced chronic renal failure in Kunming mouse assessed as nephridial CAT levels at 100 mg/kg, ig qd administered for 4 successive weeks by visible spectrometry method (reference value: 44.13 +/- 1.25 U/mg). The experiment is classed as functional.
Experiment [15] deals with Mus musculus. The experiment in a line: Protective effect against adenine-induced chronic renal failure in Kunming mouse assessed as reduction in renal tubular atrophy at 200 mg/kg, ig qd administered for 4 successive weeks by haematoxylin and eosin dye-based optical microscopic method. The format is functional, organism-based. Put shortly:
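Kidneys were taken from male Kunming mice given an adenine diet plus oral melanin (100 or 200 mg kg–1), with or without Haikunshenxi capsule, ten per group. Histological sections were examined at 400× for glomeruli, tubules, adenine crystals, tubular atrophy and interstitial fibrosis.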

The subject of experiment [16] is Mus musculus. The experiment in a line: Protective effect against adenine-induced chronic renal failure in Kunming mouse assessed as nephridial GSH levels at 100 mg/kg, ig qd administered for 4 successive weeks by colorimetric method (reference value: 3.05 +/- 0.11 mg/g). The format is functional.
The test system of experiment [17] is Mus musculus. The experiment in a line: Protective effect against adenine-induced chronic renal failure in ig dosed Kunming mouse assessed as decrease in blood urea nitrogen levels in serum administered as qd for 4 successive weeks with haikunshenxi capsule by diacetyl oxime method. The experiment is classed as functional, organism-based. Put shortly: as §1

Experiment [18] has as its system Mus musculus. Nature of the experiment: Protective effect against adenine-induced chronic renal failure in Kunming mouse assessed as nephridial SOD levels at 100 mg/kg, ig qd administered for 4 successive weeks by hydroxylamine method (reference value: 30.45 +/- 1.12 U/mg). The experiment is classed as functional.
For experiment [19], the system named is Mus musculus. Nature of the experiment: Protective effect against adenine-induced chronic renal failure in Kunming mouse assessed as kidney index at 200 mg/kg, ig qd administered for 4 successive weeks measured 24 hrs post last dose (reference value: 1.94 +/- 0.03 mg/g). The format is functional. The method, boiled down: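 Male Kunming mice (20 ± 5 g) were housed on a 12 h light/dark cycle at 18–20 °C. Chronic renal failure was induced by long-term dietary adenine. The melanin was given orally at 100 or 200 mg kg–1, alone or with Haikunshenxi capsule as positive drug, with ten mice per group. Weight growth rate (%) and kidney index (mg g–1) were recorded.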

The test system of experiment [20] is Mus musculus. Nature of the experiment: Protective effect against adenine-induced chronic renal failure in Kunming mouse assessed as nephridial GSH levels at 100 mg/kg, ig qd administered for 4 successive weeks with haikunshenxi capsule by colorimetric method (reference value: 3.05 +/- 0.11 mg/g). The format is functional.
Experiment [21] relates to Mus musculus. Nature of the experiment: Protective effect against adenine-induced chronic renal failure in ig dosed Kunming mouse assessed as decrease in nephridial IL-1beta levels administered as qd for 4 successive weeks with haikunshenxi capsule. The format is functional, organism-based. Put shortly:
as §2

The subject of experiment [22] is Mus musculus. The experiment in a line: Protective effect against adenine-induced chronic renal failure in Kunming mouse assessed as nephridial iNOS levels at 200 mg/kg, ig qd administered for 4 successive weeks with haikunshenxi capsule (reference value: 1.98 +/- 0.12 U/mg). The experiment is classed as functional.
Experiment [23] has as its system Mus musculus. Nature of the experiment: Protective effect against adenine-induced chronic renal failure in Kunming mouse assessed as nephridial IL-1beta levels at 100 mg/kg, ig qd administered for 4 successive weeks (reference value: 18.34 +/- 0.25 pg/ml). The experiment is classed as functional.

On to `Cc1c(=O)c(=O)c2c3c[nH]c4c(C)c(=O)c(=O)c(c5c[nH]c1c52)c43`, for which the Activity result in the experiment with Mus musculus [1] is “Dose-dependent effect”; with Mus musculus [2], “Dose-dependent effect”; in the experiment on Mus musculus [3], 1.64 U/mg; in the experiment on Mus musculus [4], “Dose-dependent effect”; in the experiment on Mus musculus [5], 56.64%; in the experiment with Mus musculus [6], “Dose-dependent effect”. Also, the Activity with Mus musculus [7] was 48.58 U/mg; with Mus musculus [8] it was 76.47 U/mg; in the experiment on Mus musculus [9], “Dose-dependent effect”; in the experiment with Mus musculus [10] it was “Dose-dependent effect”; in the experiment on Mus musculus [11] it was 52.68%; with Mus musculus [12], “Dose-dependent effect”. Further, the Activity entry is “Dose-dependent effect” with Mus musculus [13]; 60.53 U/mg in the experiment on Mus musculus [14]; 4.19 mg/g with Mus musculus [16]; “Dose-dependent effect” with Mus musculus [17]; 32.32 U/mg in the experiment on Mus musculus [18]; 1.35 mg/g in the experiment on Mus musculus [19]. For the same compound, the Activity was 5.23 mg/g in the experiment with Mus musculus [20], “Dose-dependent effect” in the experiment on Mus musculus [21], 0.68 U/mg in the experiment with Mus musculus [22] and 17.66 pg/mL in the experiment with Mus musculus [23]. Besides, in the experiment with Mus musculus [15], the result was Active.

The values are drawn from ChEMBL document CHEMBL4257441, “Protection effect of intracellular melanin from Lachnum YM156 and Haikunshenxi capsule combination on adenine-induced chronic renal failure in mice” (Medchemcomm, 2017).
